# From PMC4785611 (British Journal of Haematology, 2016)
# Entries after “also recorded” stand apart in the source; their conditions may differ.
# How the values were obtained:
# [1] = tested on: Japanese patients with relapsed and/or refractory multiple myeloma; experiment: Phase 1 dose escalation: dose-limiting toxicity in Cycle 1; format: in vivo, human; settings: for Dose-limiting toxicity (DLT): Cycle 1
# Summary of the method: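 Test compound was given IV over 10 min on Days 1, 2, 8, 9, 15 and 16 of 28-day cycles. The 20/27 arm received 20 mg/m2 on Days 1–2 of Cycle 1 and 27 mg/m2 from Day 8. Three or six patients per cohort: 1/3 DLT added three patients. At 2/3 or 3/6, the prior level became the recommended dose. No G-CSF was allowed during Cycle 1 evaluation.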
# [2] = tested on: patients with multiple myeloma; settings: of 526 patients; ref Siegel et al, 2013; cited from earlier work
# [3] = tested on: Japanese patients with relapsed and/or refractory multiple myeloma; experiment: Phase 1/2 study ONO-7057-01: adverse events; format: in vivo, human
# Summary of the method: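 Safety set was all patients given ≥1 IV dose (10 min; Days 1, 2, 8, 9, 15, 16 of 28-day cycles). Pre-medication was 4 mg oral or IV dexamethasone, with hydration in Cycle 1. Cycle 1 also had prophylactic antibiotics, plus acyclovir if herpes history. Patients with Grade ≥3 or painful Grade 2 PN or prior ILD were excluded. AEs were graded by NCI-CTCAE v4.0 through Cycle 6, with later cycles included.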
smiles,measurement,setting,value
CC(C)C[C@H](NC(=O)[C@H](CCc1ccccc1)NC(=O)CN1CCOCC1)C(=O)N[C@@H](Cc1ccccc1)C(=O)N[C@@H](CC(C)C)C(=O)[C@@]1(C)CO1 [carfilzomib],Dose-limiting toxicity (DLT),"[1]; 15 mg/m^2 cohort, four patients (one not evaluable)",no DLT was observed
same,Dose-limiting toxicity (DLT),"[1]; 20/27 mg/m^2 cohort, seven patients (one not evaluable)",no DLT was observed
same,Maximum tolerated dose (MTD),"[1]; doses 15, 20 and 20/27 mg/m^2",did not reach the maximum tolerated dose; also recorded: did not reach the MTD
same,"PN Grade ≥3, patients, integrated analysis",[2],seven
same,"Peripheral neuropathy under study treatment, preferred terminology (Grade)","[3]; Patient No. 1, 20 mg/m^2, baseline PN Grade 1, worst PN Grade before the study 3",Peripheral neuropathy (2)
same,Interstitial lung disease (ILD),"[3]; Total, N = 50",No ILD was observed
same,AEs leading to death,[3]; during administration period or within 30 days after final administration,No AEs led to death
same,New PN in patients who had never experienced PN before enrolment,[3]; five patients without PN history,no new cases of PN occurred and did not develop PN and none
same,Patients with PN at baseline in whom carfilzomib exacerbated PN,[3]; of 35 patients with PN at baseline,three
same,"Patients believed to have infections leading to treatment interruption (pneumonia, fever)",[3]; of the 24 patients whose treatment was interrupted,three
same,Patients with treatment interrupted because of neutropenia,"[3]; of the 24 patients whose treatment was interrupted, seven events",five
